Shown are actives, neighbours in structure and some others; about 4.9% of the full set was active somewhere.
HSF-1 act: increases HSF-1 driven luciferase reporter signal. NIH3T3-HGL HSF-1 luciferase reporter, MG132, 8 h; 100% = twice DMSO control signal. activation, % at 9 µM. 300,000 compounds, 1.7% hits;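 active = mean replicate activation of at least 50% with a set share of replicates each reaching 50%; inconclusive = only one of those two conditions met; inactive = mean below 50% and too few replicates reaching it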;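 also: 0% = median of the neutral control wells and 100% = twice that signal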
CHT allo act: human CHT allosteric activation; B-score at 10 µM; Q9GZV3; CHT-expressing cells, membrane potential dye, choline EC20; stronger effect = higher value; LV-AA mutant CHT in HEK293 cells; 310,000 compounds, 0.49% hits; AID 488977;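 active = initial fluorescence not abnormally high and integrated response B-score, plate-corrected, over 3 SD above library mean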
Target sequence (Q9GZV3 whole entry, looked up): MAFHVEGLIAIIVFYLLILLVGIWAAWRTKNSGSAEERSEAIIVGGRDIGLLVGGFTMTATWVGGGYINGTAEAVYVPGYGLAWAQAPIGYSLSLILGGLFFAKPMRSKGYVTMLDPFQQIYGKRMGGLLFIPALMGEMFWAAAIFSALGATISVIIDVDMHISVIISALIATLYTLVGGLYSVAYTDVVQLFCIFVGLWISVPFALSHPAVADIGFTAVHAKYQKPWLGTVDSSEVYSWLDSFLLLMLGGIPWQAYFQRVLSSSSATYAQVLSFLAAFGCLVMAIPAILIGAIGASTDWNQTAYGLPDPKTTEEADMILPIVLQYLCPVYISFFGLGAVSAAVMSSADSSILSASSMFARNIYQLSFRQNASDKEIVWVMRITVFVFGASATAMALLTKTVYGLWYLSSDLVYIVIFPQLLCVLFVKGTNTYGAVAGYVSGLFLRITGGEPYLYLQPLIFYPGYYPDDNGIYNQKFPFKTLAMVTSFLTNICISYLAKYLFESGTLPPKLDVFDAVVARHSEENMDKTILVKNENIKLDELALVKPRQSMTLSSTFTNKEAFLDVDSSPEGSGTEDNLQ
Hep lipid drop: modulators of hepatic lipid droplet formation | inhibition, % at 6.5 µM | AML12 mouse hepatocytes, oleate lipid droplets, BODIPY imaging | AID 1656 | 240,000 compounds, 0.4% hits;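 active = lipid droplet intensity inhibited by at least 50%, with more than 500 cells counted; inconclusive = wells with under 300 cells, treated as cytotoxic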
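Material – mouse AML12 hepatocyte cell line, fixed after treatment · Compound dosing – one dose, 6.5 µM compound · Times – compound with oleate, overnight · Measured by – Image-based BODIPY and DAPI two-channel analysis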
PHOSPHO1 block: blocks human PHOSPHO1 phosphatase activity | recombinant PHOSPHO1, absorbance phosphatase assay | Q8TCT1 | 290,000 compounds, 1.1% hits | inhibition, % at 13.3 µM; in the data active = inhibition above about 60%
CHT inh: inhibits the human high affinity choline transporter. Q9GZV3. CHT-expressing cells, membrane potential dye, choline response; stronger effect = lower value. B-score at 10 µM. 310,000 compounds, 0.86% hits. AID 488975;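 active = B-score over 3 SD under the library average, and starting fluorescence ratio not unusually high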;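 also: choline stimulus applied at its EC90 after an EC20 pre-addition; B-score computed on integrated fluorescence ratio after choline addition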
HSF1 inh: HSF1 inhibition; NIH3T3-HGL HSE-luciferase, MG132-induced, luminescence 8 h; stronger effect = lower value; activity change, negative = inhibition, % at 7.5 µM (by protocol); 300,000 compounds, 0.77% hits;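 active = more than half of replicate wells show activity change below -50%, luminescence cut by over half; inconclusive = some wells, but at most half, below -50%; inactive = no replicate well below -50%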;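 also: luciferase reports HSF-1 transcriptional activity via heat shock element; 0% = median of DMSO wells and -100% = zero luminescence signal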
Starred values were filed as active, the others as inactive; i = inactive; ? = inconclusive; . = not tested or not shown.

SMILES | HSF-1 act | CHT allo act | Hep lipid drop | PHOSPHO1 block | CHT inh | HSF1 inh
CC(Sc1nnc2ccccn12)C(=O)Nc1ccc(Cl)cn1 (stereo not given) | 11 | i | 7 | -47 | i | 4
COc1ccc(C(=O)N2N=C(c3cccs3)CC2c2ccccc2O)cc1 (stereo not given) | 20 | i | 9 | 24 | i | 7
O=C(O)c1cc(-c2cccc3ccccc23)nc2ccccc12 | -91 | i | -6 | 40 | i | -88*
O=C(Nc1c(Cl)ccc2nsnc12)c1ccco1 | 1 | i | 20 | 12 | i | -1
COc1cc(NC(=O)c2cc(C)nc3ccccc23)cc(OC)c1 | -70 | i | 13 | 24 | i | -60*
COc1ccc2c(Cl)c(C(=O)NCCCn3ccnc3)sc2c1Cl | 12 | i | . | 42 | i | 5
COc1cccc(N(C(=O)CCl)C(C(=O)NCCc2ccccc2)c2cccs2)c1 (stereo not given) | -93 | i | -10 | -10 | i | -92*
O=S1(=O)Nc2c(ccc3cccnc23)-c2ccccc21 | 158* | i | . | 6 | i | 142
S=c1[nH]nc(CSCc2ccccc2Cl)n1-c1ccccc1 | -3 | i | . | 105* | i | 2
COC(=O)c1nc(Cl)c(Cl)c(N)c1Cl | -77 | i | -1 | 20 | i | -72*
O=C(CC(=O)c1ccccc1)Nc1ccc2c(c1)OCCO2 | 54* | i | . | -3 | i | 28
Cc1cccc(C)c1NC1=NC(=S)N(c2ccccc2)C12CCOC(C)(C)C2 (stereo not given) | -3 | i | 9 | 7 | i | 3
O=[N+]([O-])c1ccc(-c2nc3ccc([N+](=O)[O-])cc3[nH]2)cc1 | 55* | i | . | -27 | i | 37
CCOC(=O)CNC(=O)CSc1nnc(-c2ccco2)n1N | 32 | i | . | 18 | i | 10
CC(=O)OCC(=O)[C@@]12OC3(CCCC3)O[C@@H]1C[C@H]1[C@@H]3CCC4=CC(=O)C=C[C@]4(C)[C@@]3(F)[C@@H](O)C[C@@]12C | -57 | i | 14 | 1 | i | -46
COc1ccc(OC)c(-n2nnnc2SCC(=O)NCc2ccc3c(c2)OCO3)c1 | -77 | i | -18 | 3 | i | -72*
O=C(N[C@@H](CO)C(=O)NCc1ccccc1)c1ccc(C(F)(F)F)cc1 | -4 | i | . | 10 | i | -8
Cc1cc(NC(=O)c2c([N+](=O)[O-])c(C)nn2C)no1 | 0 | i | . | 46 | i | 0
COC(=O)c1[nH]c2ccccc2c1NC(=O)CN1CCC(C(N)=O)(N2CCCCC2)CC1 | 3 | i | -22 | -11 | i | -2
CN(Cc1ccccc1)C(=O)COC(=O)C1CCN(S(=O)(=O)c2cccs2)CC1 | 23 | i | -15 | 8 | i | 1
Cc1ccc(C)c(N2CCN(C(=O)c3cc(S(=O)(=O)N4CCCC4)cn3C)CC2)c1 | -75 | i | -16 | 23 | i | -68*
COc1cc2c(C(=O)N3CCN(c4ccccc4F)CC3)cn(C)c(=O)c2cc1OC | -6 | i | -2 | -8 | i | -11
Cc1cc2oc(=O)cc(COC(=O)c3n[nH]c4ccccc34)c2cc1C | 51* | i | 20 | 3 | i | 26
Cc1ccc(C(=O)OCn2ncc(Cl)c(Cl)c2=O)cc1 | -95 | i | . | -152 | i | -94*
CCN(CC)CCCOC(=O)C(c1ccccc1)c1ccccc1 | 0 | i | 0 | 24 | i | 3
SMILES | HSF-1 act | CHT allo act | Hep lipid drop | PHOSPHO1 block | CHT inh | HSF1 inh
COc1cccc(Cn2c(=O)sc3ccccc3c2=O)c1 | 81* | i | -12 | 49 | i | 46
COc1cccc(CNc2ncc(Br)cc2Br)c1O | 138* | i | . | 23 | i | 107
Cc1ccc(-n2c(C)cc(C(=O)CSc3nncs3)c2C)cc1 | 67* | i | . | 89* | i | 39
Cc1cccc(CN2CCCC(C(=O)N3CCCCC3)C2)c1 (stereo not given) | 3 | i | -8 | 31 | i | -8
Cc1ccc(-c2nn[nH]n2)o1 | -70 | i | . | 7 | i | -58*
COc1cccc(NC(=O)C2CCN(C(=O)NC3CCCCC3)CC2)c1 | -3 | i | 24 | 63* | i | -3
CCCOc1ccc(/C=N/NC(=S)Nc2ccccc2[N+](=O)[O-])c(O)c1 | -92 | i | 3 | -24 | i | -90*
CC(=Nc1ccc(Br)cc1)c1sc2ccccc2c1O | 60* | i | 6 | 4 | i | 42
CSc1nc(SCCO)c2sc3nc(-c4ccco4)c4c(c3c2n1)CC(C)(C)OC4 | 0 | . | . | 76* | . | 6
CCOc1ccccc1NC(=O)CC1Nc2ccccc2NC1=O (stereo not given) | 7 | i | 5 | -7 | i | 1
C(=N\Nc1ccccn1)/c1c[nH]c2ccccc12 | 251* | i | -2 | 33 | i | 177
O=[N+]([O-])c1ccc(Nc2ccc(F)cc2)cc1 | -84 | i | -9 | 29 | i | -81*
COc1ccccc1CN1CC(C(=O)NCCN2CCNC2=O)CCC1=O (stereo not given) | -79 | i | 10 | -16 | i | -73*
O=C(CCC1CCCCC1)NNC(=O)NC12CC3CC(CC(C3)C1)C2 | 1 | i | 3 | 8 | i | -1
O=C(c1ccc(S(=O)(=O)N2CCCCC2)cc1)N1CCN(c2ccccc2F)CC1 | 43 | i | -19 | 6 | i | 12
O=C(O)C/C(=C\c1cccc(NC(=O)c2ccccc2Cl)c1)c1nc2ccccc2s1 | 18 | i | -10 | 20 | i | 8
O=C(O)c1ccc(SCc2cnc(Cl)s2)cc1 | -6 | i | . | 16 | i | 3
CC(C)(C)c1ccc(/C=N/NC(=O)C2CCCC2)cc1 | . | i | -5 | 37 | i | .
CCC(CCC(=O)Nc1nncs1)C(=O)O (stereo not given) | . | . | 8 | 17 | . | .
CCSc1nc(-c2ccccc2)nc(C(Cl)Cl)n1 | 57* | i | -19 | 12 | i | 42
O=C(COc1ccc(Cl)cc1)Nc1ncc([N+](=O)[O-])s1 | 78* | . | -23 | -8 | . | 45
COc1ccc(N2C(=O)CC(N(CCc3ccccc3)C(=O)/C=C/C(=O)O)C2=O)cc1 (stereo not given) | -8 | i | 11 | 64* | i | -4
Cc1nc2sc3c(NCc4ccco4)ncnc3c2c2c1COC(C)(C)C2 | -92 | i | 13 | -24 | i | -89*
